{
  "source": "paper PMC4576835",
  "about": "(Clinical and experimental pharmacology & physiology, 2009)",
  "key": {"[1]": {"details": "in whole blood; cited from earlier work"}, "[2]": {"target": "T1, glypican-1 binding to Slit protein (Homo sapiens, UniProt O94813, DEL1116-1124)", "T1 sequence (O94813 with tags, fused parts or gaps DEL1116-1124)": "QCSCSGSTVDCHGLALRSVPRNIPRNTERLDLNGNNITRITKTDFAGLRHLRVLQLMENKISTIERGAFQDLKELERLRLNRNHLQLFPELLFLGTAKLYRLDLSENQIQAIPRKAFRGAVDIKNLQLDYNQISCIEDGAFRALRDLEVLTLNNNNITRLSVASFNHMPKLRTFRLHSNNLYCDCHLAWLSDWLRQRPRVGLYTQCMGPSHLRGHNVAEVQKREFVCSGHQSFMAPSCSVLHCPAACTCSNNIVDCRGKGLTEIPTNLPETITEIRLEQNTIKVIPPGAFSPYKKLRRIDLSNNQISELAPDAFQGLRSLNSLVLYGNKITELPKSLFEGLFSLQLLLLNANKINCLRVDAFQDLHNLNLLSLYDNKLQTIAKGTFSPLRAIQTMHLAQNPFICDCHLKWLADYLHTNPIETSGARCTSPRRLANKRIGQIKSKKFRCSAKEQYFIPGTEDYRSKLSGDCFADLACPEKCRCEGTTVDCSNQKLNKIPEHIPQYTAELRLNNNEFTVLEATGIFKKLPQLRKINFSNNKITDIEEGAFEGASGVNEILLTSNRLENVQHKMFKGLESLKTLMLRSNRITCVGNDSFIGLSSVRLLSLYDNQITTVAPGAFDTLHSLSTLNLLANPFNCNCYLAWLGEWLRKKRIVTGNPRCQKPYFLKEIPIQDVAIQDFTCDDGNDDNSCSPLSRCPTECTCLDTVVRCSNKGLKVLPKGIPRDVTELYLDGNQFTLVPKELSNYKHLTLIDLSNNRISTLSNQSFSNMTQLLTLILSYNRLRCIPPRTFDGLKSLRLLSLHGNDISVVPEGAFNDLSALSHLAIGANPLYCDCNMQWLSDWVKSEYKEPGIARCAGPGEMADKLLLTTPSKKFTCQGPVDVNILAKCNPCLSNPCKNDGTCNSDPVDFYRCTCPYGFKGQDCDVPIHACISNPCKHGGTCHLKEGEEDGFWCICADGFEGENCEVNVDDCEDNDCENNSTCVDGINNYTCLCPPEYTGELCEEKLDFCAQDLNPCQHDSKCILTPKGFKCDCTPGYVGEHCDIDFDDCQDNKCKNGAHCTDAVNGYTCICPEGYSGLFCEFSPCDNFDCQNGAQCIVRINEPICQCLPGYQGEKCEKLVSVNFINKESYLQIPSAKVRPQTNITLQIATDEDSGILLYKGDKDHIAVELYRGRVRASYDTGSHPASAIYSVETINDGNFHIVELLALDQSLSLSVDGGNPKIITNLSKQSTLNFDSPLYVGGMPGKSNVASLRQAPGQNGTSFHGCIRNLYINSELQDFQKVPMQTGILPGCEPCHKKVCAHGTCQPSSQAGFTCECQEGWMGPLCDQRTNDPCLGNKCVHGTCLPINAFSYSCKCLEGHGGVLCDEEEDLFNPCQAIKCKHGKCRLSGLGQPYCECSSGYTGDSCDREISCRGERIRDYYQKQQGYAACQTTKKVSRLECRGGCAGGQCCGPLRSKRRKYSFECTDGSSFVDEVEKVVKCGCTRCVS", "assay": "ELISA of glypican-1–Fc binding to immobilised human full-length Slit-2", "how_it_was_run": "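Wells coated overnight with His-tagged uncleavable full-length human Slit-2 (HEK293-expressed, Ni-agarose purified), 5 μg/well in PBS; blocked 2 h with 10% FBS/TBST. Glycanated glypican-1–Fc (HEK293, DEAE then protein A) added at 1 μg/mL in PBS, 18 h, room temperature. Detection: biotinylated anti-human Fc, HRP-streptavidin, o-phenylenediamine, 450 nm. Non-specific binding from BSA-coated wells; bound amount read from glypican-1–Fc standard curve; replicates.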"}},
  "data": [
    {"smiles": "O=S(=O)(O)c1cc2c(O)c(c1)Cc1cc(S(=O)(=O)O)cc(c1O)Cc1cc(S(=O)(=O)O)cc(c1O)Cc1cc(S(=O)(=O)O)cc(c1O)Cc1cc(S(=O)(=O)O)cc(c1O)Cc1cc(S(=O)(=O)O)cc(c1O)Cc1cc(S(=O)(=O)O)cc(c1O)Cc1cc(S(=O)(=O)O)cc(c1O)C2", "note": "[GL-522-Y-1, cyclic octaphenol-octasulphonic acid]", "values": [
      {"measurement": "anticoagulant activity", "setting": "[1]", "result": "no significant anticoagulant activity"},
      {"measurement": "inhibition of glypican binding to Slit", "setting": "[2]; at 5 μmol/L", "result": 61, "unit": "%"},
      {"measurement": "inhibition of glypican binding to Slit", "setting": "[2]; at 50 μmol/L", "result": 67, "unit": "%"}
    ]},
    {"smiles": "CO[C@H]1O[C@H](COS(=O)(=O)O)[C@@H](O[C@@H]2O[C@@H](C(=O)O)[C@@H](O[C@H]3O[C@H](COS(=O)(=O)O)[C@@H](O[C@@H]4O[C@H](C(=O)O)[C@@H](O[C@H]5O[C@H](COS(=O)(=O)O)[C@@H](O)[C@H](O)[C@H]5NS(=O)(=O)O)[C@H](O)[C@H]4O)[C@H](OS(=O)(=O)O)[C@H]3NS(=O)(=O)O)[C@H](O)[C@H]2OS(=O)(=O)O)[C@H](O)[C@H]1NS(=O)(=O)O", "note": "[fondaparinux]", "values": [
      {"measurement": "inhibition of glypican–Slit binding (in words)", "setting": "[2]; at concentrations up to 50 μmol/L", "result": "completely inactive"}
    ]},
    {"smiles": "Cc1ccc(C(=O)Nc2ccc(S(=O)(=O)O)c3cc(S(=O)(=O)O)cc(S(=O)(=O)O)c23)cc1NC(=O)c1cccc(NC(=O)Nc2cccc(C(=O)Nc3cc(C(=O)Nc4ccc(S(=O)(=O)O)c5cc(S(=O)(=O)O)cc(S(=O)(=O)O)c45)ccc3C)c2)c1", "note": "[suramin]", "values": [
      {"measurement": "inhibition at 5 µM", "setting": "[2]; read-out: inhibition of glypican binding to Slit", "result": 53, "unit": "%"}
    ]}
  ]
}
